Assay results of several laboratories.
Each line is one published result; the experiments were not run side by side.
DYRK3: Dual specificity tyrosine-phosphorylation-regulated kinase 3 (DYRK3, Homo sapiens, UniProt O43781)
BRDT BD2: Bromodomain testis-specific protein, BD2 (BRDT, Homo sapiens, UniProt Q58F21)
PTGS2: Prostaglandin G/H synthase 2 (PTGS2, Homo sapiens, UniProt P35354)
DYRK1B: Dual specificity tyrosine-phosphorylation-regulated kinase 1B (DYRK1B, Homo sapiens, UniProt Q9Y463)

Structure (SMILES)	target	assay	system	setting	measurement	result
O=C(O)c1ccc2c(c1)nc(Nc1ccc(Cl)cc1)c1ccncc12	DYRK3	enzyme activity, inhibitor, radiometric		1 µM	remaining activity	2%
NS(=O)(=O)c1ccc(Nc2nc(-c3ccc(F)cc3)c3ccccc3n2)cc1	BRDT BD2	binding, competition with immobilised ligand		1 µM	remaining binding	4%
Cc1cc2c(cc1N1C(=O)c3cccc4c(Cl)ccc(c34)C1=O)n(C)c(=O)n2C	BRDT BD2	thermal stability, DSF		10 µM	ΔTm	-1 °C
O=C(O)c1ccc(O)cc1	PTGS2	enzyme activity, inhibitor		3.9 µg/mL	inhibition	61.1%
CN(C)C1CCN(CC#Cc2nn(C3CCCC3)c3nc(NCc4ccccc4)ncc23)C1 (stereo not shown)	Serine/threonine-protein kinase PAK 1 (PAK1, Homo sapiens, UniProt Q13153)	enzyme activity, inhibitor, FRET		0.1 µM	inhibition	2%
O=C(O)c1ccc2c(c1)nc(Nc1ccc(Cl)cc1)c1ncncc12	DYRK3	enzyme activity, inhibitor, radiometric		1 µM	remaining activity	9%
Cc1ccc(NC(=O)c2ccc(C)c(C(F)(F)F)c2)cc1C#Cc1nn(C2CCC(O)CC2)c2ncnc(N)c12 (stereo not shown)	Rho-associated protein kinase 2 (Rock2, Rattus norvegicus, UniProt Q62868)	cell-free assay		10 µM	remaining signal	85%
O=C(O)c1ccc2c(c1)nc(NCCc1ccccc1)c1ncncc12	DYRK1B	enzyme activity, inhibitor, radiometric		1 µM	remaining activity	123%
C=C[C@@]1(C)C=C2CC[C@@H]3[C@](C)(CCC[C@@]3(C)C(=O)O)[C@H]2CC1	PTGS2	enzyme activity, inhibitor		15.63 µg/mL	inhibition	85.3%
CCN1CCN(Cc2ccc(NC(=O)c3ccc(C)c(Oc4ccnc5[nH]ccc45)c3)cc2C(F)(F)F)CC1	Inositol-tetrakisphosphate 1-kinase (Homo sapiens, UniProt Q13572)	target engagement in cells, inhibitor, chemoproteomics	Huh-7	1 µM	inhibition	-10.6%
COc1ccc(-c2cc(=O)c3c(O)cc(O[C@@H]4O[C@H](CO)[C@@H](O)[C@H](O)[C@H]4O)cc3o2)cc1O	PTGS2	enzyme activity, inhibitor		0.98 µg/mL	inhibition	72.2%
N=C(N)NCCC[C@H](NC(=O)[C@H](CC(=O)O)NC(=O)[C@H](Cc1c[nH]c2ccccc12)NC(=O)[C@H](CCCNC(=N)N)NC(=O)[C@@H](N)Cc1ccccc1)C(=O)N[C@@H](Cc1ccccc1)C(=O)NCC(=O)O	Melanocyte-stimulating hormone receptor (Mc1r, Mus musculus, UniProt Q01727)	cAMP, agonist	HEK293		Emax	30%
O=c1cc(-c2ccc(O)cc2)oc2cc(O)cc(O)c12	PTGS2	enzyme activity, inhibitor		31.25 µg/mL	inhibition	100%
N#Cc1cccc(Nc2nc3cc(C(=O)O)ccc3c3cncnc23)c1	DYRK1B	enzyme activity, inhibitor, radiometric		1 µM	remaining activity	87%
CCOc1ccc2cc(-c3nn(CC4CCN(C)CC4)c4ncnc(N)c34)ccc2c1	Calmodulin-domain protein kinase 1 (CDPK1, Toxoplasma gondii, UniProt Q9BJF5)	thermal stability, DSF		20 µM	ΔTm	12.3 °C
C[S+]([O-])c1ccc(-c2nc(-c3ccncc3)c(-c3ccc(F)cc3)[nH]2)cc1 (stereo not shown)	Bromodomain and WD repeat-containing protein 1, BD2 (BRWD1, Homo sapiens, UniProt Q9NSI6)	thermal stability, DSF		10 µM	ΔTm	1.32 °C
O=C(O)c1ccc2c(c1)nc(Nc1ccccc1)c1ccncc12	DYRK1B	enzyme activity, inhibitor, radiometric		1 µM	remaining activity	73%
Oc1ccc(-c2nc(-c3ccncc3)c(-c3ccc(F)cc3)[nH]2)cc1	Bromodomain testis-specific protein, BD1 (BRDT, Homo sapiens, UniProt Q58F21)	thermal stability, DSF		10 µM	ΔTm	-0.47 °C
O=C(NCCCNc1nc(Nc2cccc(NC(=O)N3CCCC3)c2)ncc1C1CC1)C1CCC1	NUAK family SNF1-like kinase 1 (NUAK1, Homo sapiens, UniProt O60285)	enzyme activity, inhibitor, radiometric		1 µM	remaining activity	51%
Cc1cnc(Nc2ccc(OCCN3CCCC3)cc2)nc1Nc1cccc(S(=O)(=O)NC(C)(C)C)c1	Transcription intermediary factor 1-beta (TRIM28, Homo sapiens, UniProt Q13263)	thermal stability, DSF		10 µM	ΔTm	0.08 °C
COc1cccc(Nc2nc3cc(C(=O)O)ccc3c3cnccc23)c1	DYRK3	enzyme activity, inhibitor, radiometric		1 µM	remaining activity	2%
COc1ccc2c(c1)c(CC(=O)O)c(C(F)(F)F)n2C(=O)c1ccc(Cl)cc1	PTGS2	enzyme activity, inhibitor			kinact/KI	13000 M⁻¹ s⁻¹
COC(=O)c1ccc(O)cc1	PTGS2	enzyme activity, inhibitor		0.98 µg/mL	inhibition	0%
Nc1ncnc2occ(-c3ccc(NC(=O)Nc4cc(C(F)(F)F)ccc4F)cc3)c12	Cyclin-dependent kinase-like 5 (CDKL5, Homo sapiens, UniProt O76039)	cell-free assay		20 µM	remaining signal	4.3%
O=C(O)c1ccc2c(c1)nc(Nc1ccc3ccccc3c1)c1ccncc12	DYRK1B	enzyme activity, inhibitor, radiometric		1 µM	remaining activity	84%
CC(CCC(=O)NCC(=O)O)C1CCC2C3CCC4CC(O)CCC4(C)C3CC(O)C12C (stereo not shown)	Serine hydroxymethyltransferase, mitochondrial (SHMT2, Homo sapiens, UniProt P34897)	thermal stability		50 µM	ΔTm	12.3 °C
N#Cc1cccc(Nc2nc3cc(C(=O)O)ccc3c3cnccc23)c1	DYRK1B	enzyme activity, inhibitor, radiometric		1 µM	remaining activity	10%
Cc1cc2c(NC(=O)c3cccc(C(=O)O)c3)cccc2nn1	CREB-binding protein, bromodomain (CREBBP, Homo sapiens, UniProt Q92793)	thermal stability, DSF		100 µM	ΔTm	4 °C
